ChEMBL document CHEMBL4715728, “New bifunctional antioxidant/σ1 agonist ligands: Preliminary chemico-physical and biological evaluation” (Bioorg Med Chem, 2016)
Calls of active or inactive are those of the source. The rule behind the calls is not given here.

Experiments:
[1] = target: Sigma non-opioid intracellular receptor 1 (Cavia porcellus, UniProt Q60492); assay: Displacement of [3H]-(+)-pentazocine from sigma1 receptor in guinea pig brain membrane incubated for 150 mins by liquid scintillation counting method; type: cell membranes
Sigma non-opioid intracellular receptor 1, sequence (Q60492 whole entry): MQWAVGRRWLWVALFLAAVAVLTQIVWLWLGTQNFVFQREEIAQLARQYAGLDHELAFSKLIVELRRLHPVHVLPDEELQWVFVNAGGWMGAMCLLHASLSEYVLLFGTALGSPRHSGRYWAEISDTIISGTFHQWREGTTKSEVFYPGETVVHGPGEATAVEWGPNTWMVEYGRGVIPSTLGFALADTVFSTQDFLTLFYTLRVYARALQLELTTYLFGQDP
How it was run: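 Guinea pig brain membranes (500 µg protein) in 50 mM Tris-HCl pH 7.4 with 3 nM [3H]-(+)-pentazocine. […] Incubated 150 min at 37 °C, then filtered on PEI-soaked GF/B filters and counted by scintillation. Ki obtained by EBDA/LIGAND; three determinations.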

[2] = Displacement of [3H]-DTG from Sigma 2 receptor in guinea pig brain membrane incubated for 120 mins in presence of sigma1 blocker (+)-SKF-10047 by liquid scintillation counting method; type: cell membranes, Cavia porcellus
Cavia porcellus = species on record: Cavia porcellus; assay: Selectivity ratio of Ki for displacement of [3H]-DTG from sigma2 receptor in guinea pig brain membrane to Ki for displacement of [3H]-(+)-pentazocine from sigma1 receptor in guinea pig brain membrane; type: cell membranes
[3] = Cytotoxicity against Sprague-Dawley rat Cerebral cortex neuron assessed as cell viability at 0.1 uM incubated for 24 hrs by MTT assay relative to control; type: tissue-based; settings: cerebral cortex neurons, read-out: Activity
How it was run: (§1)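 Primary fetal rat cortical neurons, matured 8 days, treated 24 h at 37 °C with compound (0.1–100 µM; 0.5% DMSO or water vehicle). MTT 0.7 mg/ml was then added for 30 min at 37 °C, and formazan was extracted with isopropanol/formic acid (95:5) and read at 560 nm. Untreated control was set as 100% viability. Four independent experiments.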

[4] = Cytotoxicity against Sprague-Dawley rat Cerebral cortex neuron assessed as cell viability at 1 uM incubated for 24 hrs by MTT assay relative to control; type: tissue-based; settings: cerebral cortex neurons, read-out: Activity; how it was run: as §1
[5] = Cytotoxicity against Sprague-Dawley rat Cerebral cortex neuron assessed as cell viability at 10 uM incubated for 24 hrs by MTT assay relative to control; type: tissue-based; settings: cerebral cortex neurons, read-out: Activity; how it was run: as §1
[6] = Cytotoxicity against Sprague-Dawley rat Cerebral cortex neuron assessed as cell viability at 25 uM incubated for 24 hrs by MTT assay relative to control; type: tissue-based; settings: cerebral cortex neurons, read-out: Activity; how it was run: as §1
[7] = Cytotoxicity against rat Sprague-Dawley Cerebral cortex neuron assessed as cell viability at 50 uM incubated for 24 hrs by MTT assay relative to control; type: tissue-based; settings: cerebral cortex neurons, read-out: Activity; how it was run: as §1
[8] = Cytotoxicity against Sprague-Dawley rat Cerebral cortex neuron assessed as cell viability at 100 uM incubated for 24 hrs by MTT assay relative to control; type: tissue-based; settings: cerebral cortex neurons, read-out: Activity; how it was run: as §1
[9] = Cytotoxicity against Sprague-Dawley rat Cerebral cortex neuron assessed as LDH activity at 0.1 uM incubated for 24 hrs by LDH assay (reference value: […]); type: tissue-based
How it was run: (§2)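 Primary fetal rat cortical neurons, matured 8 days on poly-D-lysine, exposed 24 h at 37 °C to compound (0.1–100 µM; DMSO 0.5% or water vehicle). LDH released into 100 µl culture medium was measured by kit as the rate of NAD+ reduction (absorbance increase at 490 nm). Positive control was mitomycin C. Four independent experiments.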

[10] = Cytotoxicity against Sprague-Dawley rat Cerebral cortex neuron assessed as LDH activity at 1 uM incubated for 24 hrs by LDH assay (reference value: […]); type: tissue-based; how it was run: as §2
[11] = Cytotoxicity against Sprague-Dawley rat Cerebral cortex neuron assessed as LDH activity at 10 uM incubated for 24 hrs by LDH assay; type: tissue-based; how it was run: as §2
[12] = Cytotoxicity against Sprague-Dawley rat Cerebral cortex neuron assessed as LDH activity at 25 uM incubated for 24 hrs by LDH assay (reference value: […]); type: tissue-based; how it was run: as §2
[13] = Cytotoxicity against Sprague-Dawley rat Cerebral cortex neuron assessed as LDH activity at 50 uM incubated for 24 hrs by LDH assay (reference value: […]); type: tissue-based; how it was run: as §2
[14] = Cytotoxicity against Sprague-Dawley rat Cerebral cortex neuron assessed as LDH activity at 100 uM incubated for 24 hrs by LDH assay (reference value: […]); type: tissue-based; how it was run: as §2
[15] = Antioxidant activity in Sprague-Dawley rat Cerebral cortex neuron assessed as total antioxidant capacity by measuring trolox equivalents at 0.1 uM after 24 hrs; type: functional
How it was run: (§3)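 Primary cerebral cortex neurons from rat fetuses, grown on poly-D-lysine in neurobasal medium with fetal calf serum (5% CO2, 37 °C), tested after 8 days in culture. Compounds in DMSO (0.5%) or sterile water were added and incubated 24 h at 37 °C. Cells were washed in ice-cold PBS and homogenized in 0.9% saline. Intracellular TAC (Trolox equiv.) and TOS (H2O2 equiv.) were read by kit. Ascorbic acid 10 µM (TAC) and H2O2 25 µM (TOS) served as positive controls. Four independent experiments.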

[16] = Antioxidant activity in Sprague-Dawley rat Cerebral cortex neuron assessed as total antioxidant capacity by measuring trolox equivalents at 1 uM after 24 hrs; type: functional; how it was run: as §3
[17] = Antioxidant activity in Sprague-Dawley rat Cerebral cortex neuron assessed as total antioxidant capacity by measuring trolox equivalents at 10 uM after 24 hrs; type: functional; how it was run: as §3
[18] = Antioxidant activity in Sprague-Dawley rat Cerebral cortex neuron assessed as total antioxidant capacity by measuring trolox equivalents at 25 uM after 24 hrs; type: functional; how it was run: as §3
[19] = Antioxidant activity in Sprague-Dawley rat Cerebral cortex neuron assessed as total antioxidant capacity by measuring trolox equivalents at 50 uM after 24 hrs; type: functional; how it was run: as §3
[20] = Antioxidant activity in Sprague-Dawley rat Cerebral cortex neuron assessed as total antioxidant capacity by measuring trolox equivalents at 100 uM after 24 hrs; type: functional; how it was run: as §3
[21] = Antioxidant activity in Sprague-Dawley rat Cerebral cortex neuron assessed as total oxidative stress level by measuring H2O2 equivalents at 0.1 uM after 24 hrs (reference value: 2.3 +/- 0.3 umol/L); type: functional; how it was run: as §3
[22] = Antioxidant activity in Sprague-Dawley rat Cerebral cortex neuron assessed as total oxidative stress level by measuring H2O2 equivalents at 1 uM after 24 hrs (reference value: 2.3 +/- 0.3 umol/L); type: functional; how it was run: as §3
[23] = Antioxidant activity in Sprague-Dawley rat Cerebral cortex neuron assessed as total oxidative stress level by measuring H2O2 equivalents at 10 uM after 24 hrs (reference value: 2.3 +/- 0.3 umol/L); type: functional; how it was run: as §3
[24] = Antioxidant activity in Sprague-Dawley rat Cerebral cortex neuron assessed as total oxidative stress level by measuring H2O2 equivalents at 25 uM after 24 hrs (reference value: 2.3 +/- 0.3 umol/L); type: functional; how it was run: as §3
[25] = Antioxidant activity in Sprague-Dawley rat Cerebral cortex neuron assessed as total oxidative stress level by measuring H2O2 equivalents at 50 uM after 24 hrs (reference value: 2.3 +/- 0.3 umol/L); type: functional; how it was run: as §3
[26] = Antioxidant activity in Sprague-Dawley rat Cerebral cortex neuron assessed as total oxidative stress level by measuring H2O2 equivalents at 100 uM after 24 hrs (reference value: 2.3 +/- 0.3 umol/L); type: functional; how it was run: as §3
Mus musculus [27] = assay: In vivo agonist activity at sigma 1 receptor in Swiss […] mouse assessed as modulation of morphine-induced analgesic effect by measuring tail flick latency at 1 mg/kg, ip measured after 90 mins by radiant heat tail-flick method; type: functional, organism-based
Mus musculus [28] = assay: In vivo agonist activity at sigma 1 receptor in Swiss […] mouse assessed as modulation of morphine-induced analgesic effect by measuring tail flick latency at 1 mg/kg, ip preincubated for 45 mins followed by morphine treatment after 90 mins by radiant heat tail-flick method; type: functional, organism-based; settings: time 135.0 min

SMILES	viability at 24 h, 0.1 µM [3]	viability at 24 h, 1 µM [4]	viability at 24 h, 10 µM [5]	viability at 24 h, 25 µM [6]	viability at 24 h, 50 µM [7]	viability at 24 h, 100 µM [8]	Activity [9]	Activity [10]	Activity [11]	Activity [12]	Activity [13]	Activity [14]	TAC [15]	TAC [16]	TAC [17]	TAC [18]	TAC [19]	TAC [20]	Activity [21]	Activity [22]	further results
O=C(CCCC[C@@H]1CCSS1)N1CCN(Cc2ccccc2)CC1	98.5%	98.7%	96.5%	96.6%	95.7%	95.8%	0.3 mU/ml	0.32 mU/ml	0.32 mU/ml	0.3 mU/ml	0.3 mU/ml	0.32 mU/ml	10.2 mmol/L	10.5 mmol/L	10.8 mmol/L	13 mmol/L	12.8 mmol/L	11.2 mmol/L	0.5 µmol/L	0.5 µmol/L	Ki [1]: 6.1 nM; Ki [2]: 1240 nM; Ratio Ki (Cavia porcellus): 204; Activity [23]: 0.4 µmol/L; Activity [24]: 0.4 µmol/L; Activity [25]: 0.4 µmol/L; Activity [26]: 0.5 µmol/L
CO[C@@]12[C@H](COC(N)=O)C3=C(C(=O)C(C)=C(N)C3=O)N1C[C@@H]1N[C@@H]12 [MITOMYCIN]	–	–	46.1%	–	–	–	–	–	2.23 mU/ml	–	–	–	–	–	–	–	–	–	–	–	–
O=C1O[C@H]([C@@H](O)CO)C(O)=C1O [ASCORBIC ACID]	–	–	–	–	–	–	–	–	–	–	–	–	–	–	26.9 mmol/L	–	–	–	–	–	–
O=C(CCCC[C@@H]1CCSS1)OC1CCN(Cc2ccccc2)CC1	100%	98.7%	96.4%	96.6%	97.4%	96.2%	0.3 mU/ml	0.28 mU/ml	0.3 mU/ml	0.32 mU/ml	0.34 mU/ml	0.32 mU/ml	10.9 mmol/L	10.7 mmol/L	10.9 mmol/L	11.3 mmol/L	10.9 mmol/L	11 mmol/L	0.4 µmol/L	0.4 µmol/L	Ki [1]: 17.7 nM; Ki [2]: 1870 nM; Ratio Ki (Cavia porcellus): 106; Activity (Mus musculus [27]): inactive; Activity (Mus musculus [28]): Active; Activity [23]: 0.4 µmol/L; Activity [24]: 0.5 µmol/L; Activity [25]: 0.5 µmol/L; Activity [26]: 0.5 µmol/L
O=C(O)CCCC[C@@H]1CCSS1 [THIOCTIC ACID]	98.6%	97.9%	98.1%	97.2%	96.4%	95.9%	0.27 mU/ml	0.28 mU/ml	0.28 mU/ml	0.27 mU/ml	0.29 mU/ml	0.29 mU/ml	10.7 mmol/L	10.5 mmol/L	10.9 mmol/L	11.2 mmol/L	12.1 mmol/L	13.5 mmol/L	0.4 µmol/L	0.5 µmol/L	Activity [23]: 0.4 µmol/L; Activity [24]: 0.4 µmol/L; Activity [25]: 0.5 µmol/L; Activity [26]: 0.5 µmol/L
